# Data published in ChEMBL document CHEMBL4613316, “Synthesis and Selective Functionalization of Thiadiazine 1,1-Dioxides with Efficacy in a Model of Huntington's Disease” (ACS Med Chem Lett, 2020).
# Activity calls are given as the source filed them. The calls are words filed in the database; no cut-off is given here.
# Columns and labels:
# Homo sapiens = organism: Homo sapiens; assay: Agonist activity at HSP70 in human HEK293H cells transfected with HTT17Q assessed as reduction in HTT protein aggregation at 10 uM measured after 6 hrs by DAPI staining based confocal microscopy; assay type: cell-based
# In short: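 HEK293H cells transfected with 4 μg HTT17Q-mCherry construct; 24 h post-transfection treated with 10 μM compound or DMSO vehicle control for 6 h. Cells stained with DAPI and imaged by confocal microscopy. Aggregates (puncta) counted per cell with a bright-spot detection tool. Significance assessed against DMSO control.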
# [1] = molecular target: T1, Histone deacetylase 8 (Homo sapiens) (UniProt Q9BY41); assay: Inhibition of recombinant human GST-His-tagged HDAC8 at 1 uM using fluorogenic HDAC substrate incubated for 30 mins by microplate reader assay relative to control
# T1 sequence (whole entry): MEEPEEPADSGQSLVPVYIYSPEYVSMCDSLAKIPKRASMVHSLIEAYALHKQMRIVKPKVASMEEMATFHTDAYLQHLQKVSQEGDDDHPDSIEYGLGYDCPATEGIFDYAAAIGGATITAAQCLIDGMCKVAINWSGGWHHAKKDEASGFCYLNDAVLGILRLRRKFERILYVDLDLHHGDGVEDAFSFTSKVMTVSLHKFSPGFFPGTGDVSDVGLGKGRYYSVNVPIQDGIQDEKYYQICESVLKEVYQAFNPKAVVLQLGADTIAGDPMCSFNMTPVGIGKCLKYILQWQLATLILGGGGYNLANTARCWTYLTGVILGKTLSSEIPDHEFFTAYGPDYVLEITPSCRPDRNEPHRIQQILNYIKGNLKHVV
# [2] = molecular target: Histone deacetylase 4 (Homo sapiens) (UniProt P56524); assay: Inhibition of recombinant human GST-His-tagged HDAC4 at 0.1 to 1 uM using fluorogenic HDAC substrate incubated for 30 mins by microplate reader assay
# [3] = molecular target: Histone deacetylase 2 (Homo sapiens) (UniProt Q92769); assay: Inhibition of HDAC2 in human HeLa nuclear extract at 0.1 to 1 uM using HDAC substrate incubated for 30 mins by microplate reader assay; assay type: cell-free
# [4] = molecular target: Histone deacetylase 3 (Homo sapiens) (UniProt O15379); assay: Inhibition of HDAC3 in human HeLa nuclear extract at 0.1 to 1 uM using HDAC substrate incubated for 30 mins by microplate reader assay; assay type: cell-free
# [5] = molecular target: T2, Protein deacetylase HDAC6 (Homo sapiens) (UniProt Q9UBN7); assay: Inhibition of recombinant human GST-His-tagged HDAC6 at 0.1 to 1 uM using fluorogenic HDAC substrate incubated for 30 mins by microplate reader assay
# T2 sequence (whole entry): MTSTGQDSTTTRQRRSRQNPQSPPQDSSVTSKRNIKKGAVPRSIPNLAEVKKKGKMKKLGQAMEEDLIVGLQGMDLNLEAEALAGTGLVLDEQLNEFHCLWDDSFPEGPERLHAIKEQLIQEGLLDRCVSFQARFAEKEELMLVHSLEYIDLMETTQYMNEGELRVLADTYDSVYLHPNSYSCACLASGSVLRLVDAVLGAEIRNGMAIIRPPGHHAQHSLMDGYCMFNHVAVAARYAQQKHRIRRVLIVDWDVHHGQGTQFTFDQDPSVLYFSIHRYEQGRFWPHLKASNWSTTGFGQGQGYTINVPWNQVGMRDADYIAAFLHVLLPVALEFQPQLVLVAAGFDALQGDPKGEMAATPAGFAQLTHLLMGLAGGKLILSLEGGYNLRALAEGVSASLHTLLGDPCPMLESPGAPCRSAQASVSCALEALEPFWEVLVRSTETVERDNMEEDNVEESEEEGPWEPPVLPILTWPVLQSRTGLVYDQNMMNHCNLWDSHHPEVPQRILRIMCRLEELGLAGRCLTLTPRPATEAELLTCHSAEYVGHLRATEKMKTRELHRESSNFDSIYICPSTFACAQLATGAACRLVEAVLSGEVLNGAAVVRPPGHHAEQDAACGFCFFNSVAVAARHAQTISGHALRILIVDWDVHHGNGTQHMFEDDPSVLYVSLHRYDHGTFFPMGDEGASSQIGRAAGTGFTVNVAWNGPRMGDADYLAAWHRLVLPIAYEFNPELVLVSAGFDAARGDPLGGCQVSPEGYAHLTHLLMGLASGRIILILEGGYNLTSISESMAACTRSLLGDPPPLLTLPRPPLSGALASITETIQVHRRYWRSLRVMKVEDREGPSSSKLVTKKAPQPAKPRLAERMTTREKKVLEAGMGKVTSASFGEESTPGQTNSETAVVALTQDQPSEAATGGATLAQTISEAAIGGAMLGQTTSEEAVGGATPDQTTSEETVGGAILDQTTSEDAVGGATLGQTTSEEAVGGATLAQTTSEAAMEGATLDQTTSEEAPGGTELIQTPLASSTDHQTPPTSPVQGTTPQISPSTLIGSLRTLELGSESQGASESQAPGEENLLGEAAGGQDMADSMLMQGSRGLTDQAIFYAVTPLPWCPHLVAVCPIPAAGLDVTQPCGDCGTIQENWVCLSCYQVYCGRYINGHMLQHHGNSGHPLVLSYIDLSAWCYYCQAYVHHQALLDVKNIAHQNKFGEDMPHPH
# [6] = molecular target: Histone deacetylase 1 (Homo sapiens) (UniProt Q13547); assay: Inhibition of HDAC1 in human HeLa nuclear extract at 0.1 to 1 uM using HDAC substrate incubated for 30 mins by microplate reader assay; assay type: cell-free
# [7] = molecular target: Histone deacetylase 5 (Homo sapiens) (UniProt Q9UQL6); assay: Inhibition of recombinant human GST-His-tagged HDAC5 at 0.1 to 1 uM using fluorogenic HDAC substrate incubated for 30 mins by microplate reader assay
# [8] = molecular target: T3, Histone deacetylase 7 (Homo sapiens) (UniProt Q8WUI4); assay: Inhibition of recombinant human GST-His-tagged HDAC7 at 1 uM using fluorogenic HDAC substrate incubated for 30 mins by microplate reader assay relative to control
# T3 sequence (whole entry): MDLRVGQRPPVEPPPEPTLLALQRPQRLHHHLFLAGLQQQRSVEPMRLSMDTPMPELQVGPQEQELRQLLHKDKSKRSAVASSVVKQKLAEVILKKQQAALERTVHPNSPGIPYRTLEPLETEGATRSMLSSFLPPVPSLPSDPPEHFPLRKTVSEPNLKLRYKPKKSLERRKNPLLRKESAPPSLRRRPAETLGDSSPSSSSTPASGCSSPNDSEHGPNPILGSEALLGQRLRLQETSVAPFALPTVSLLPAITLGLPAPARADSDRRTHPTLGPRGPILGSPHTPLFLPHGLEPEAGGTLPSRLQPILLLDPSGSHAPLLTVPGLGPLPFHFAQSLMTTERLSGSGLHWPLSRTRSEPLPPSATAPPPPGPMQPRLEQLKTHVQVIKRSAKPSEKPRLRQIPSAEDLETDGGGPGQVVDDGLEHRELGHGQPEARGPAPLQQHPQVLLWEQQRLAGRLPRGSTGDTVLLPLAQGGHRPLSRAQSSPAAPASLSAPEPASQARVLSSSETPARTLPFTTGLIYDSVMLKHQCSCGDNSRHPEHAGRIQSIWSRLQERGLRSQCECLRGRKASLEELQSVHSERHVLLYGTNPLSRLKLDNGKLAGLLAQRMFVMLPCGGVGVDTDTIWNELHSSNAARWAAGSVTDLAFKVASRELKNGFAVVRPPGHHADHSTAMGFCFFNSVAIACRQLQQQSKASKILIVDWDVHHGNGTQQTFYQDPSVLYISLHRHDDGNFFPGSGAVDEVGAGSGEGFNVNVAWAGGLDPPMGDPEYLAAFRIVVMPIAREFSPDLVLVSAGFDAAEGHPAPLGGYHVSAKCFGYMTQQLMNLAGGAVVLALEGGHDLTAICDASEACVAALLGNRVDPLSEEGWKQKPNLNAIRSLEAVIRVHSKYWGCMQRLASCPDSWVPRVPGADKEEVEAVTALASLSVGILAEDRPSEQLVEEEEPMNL
# Sequence of Histone deacetylase 5 (Homo sapiens) (Q9UQL6 whole entry): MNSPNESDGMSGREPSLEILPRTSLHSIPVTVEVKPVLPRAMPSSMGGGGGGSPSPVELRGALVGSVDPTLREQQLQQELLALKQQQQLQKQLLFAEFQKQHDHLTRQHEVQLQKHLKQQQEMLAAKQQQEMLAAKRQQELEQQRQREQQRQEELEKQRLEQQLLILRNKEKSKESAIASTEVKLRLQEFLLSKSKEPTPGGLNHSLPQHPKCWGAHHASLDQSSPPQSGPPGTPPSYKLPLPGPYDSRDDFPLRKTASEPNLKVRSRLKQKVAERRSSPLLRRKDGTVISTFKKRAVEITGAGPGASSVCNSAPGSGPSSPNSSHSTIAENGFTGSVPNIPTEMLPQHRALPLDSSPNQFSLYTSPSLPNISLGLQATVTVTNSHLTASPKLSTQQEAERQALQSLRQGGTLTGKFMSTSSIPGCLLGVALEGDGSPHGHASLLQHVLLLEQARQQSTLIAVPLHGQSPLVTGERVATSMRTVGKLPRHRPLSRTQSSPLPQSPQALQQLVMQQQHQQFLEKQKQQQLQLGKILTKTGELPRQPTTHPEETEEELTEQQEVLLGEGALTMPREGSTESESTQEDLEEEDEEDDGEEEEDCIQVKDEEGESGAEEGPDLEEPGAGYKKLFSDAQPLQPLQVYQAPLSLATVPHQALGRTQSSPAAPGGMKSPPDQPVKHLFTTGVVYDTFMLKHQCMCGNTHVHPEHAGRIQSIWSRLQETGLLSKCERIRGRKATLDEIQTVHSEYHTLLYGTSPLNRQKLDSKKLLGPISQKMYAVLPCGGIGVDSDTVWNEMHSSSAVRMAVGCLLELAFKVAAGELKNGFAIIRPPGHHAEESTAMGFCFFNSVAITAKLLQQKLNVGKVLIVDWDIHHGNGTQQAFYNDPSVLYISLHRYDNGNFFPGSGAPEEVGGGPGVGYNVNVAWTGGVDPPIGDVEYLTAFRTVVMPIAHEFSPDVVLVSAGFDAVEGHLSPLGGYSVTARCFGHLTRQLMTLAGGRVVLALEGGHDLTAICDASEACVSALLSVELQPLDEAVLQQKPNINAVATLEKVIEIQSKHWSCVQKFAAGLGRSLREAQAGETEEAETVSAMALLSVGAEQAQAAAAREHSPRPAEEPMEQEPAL
# Sequence of Histone deacetylase 4 (Homo sapiens) (P56524 whole entry): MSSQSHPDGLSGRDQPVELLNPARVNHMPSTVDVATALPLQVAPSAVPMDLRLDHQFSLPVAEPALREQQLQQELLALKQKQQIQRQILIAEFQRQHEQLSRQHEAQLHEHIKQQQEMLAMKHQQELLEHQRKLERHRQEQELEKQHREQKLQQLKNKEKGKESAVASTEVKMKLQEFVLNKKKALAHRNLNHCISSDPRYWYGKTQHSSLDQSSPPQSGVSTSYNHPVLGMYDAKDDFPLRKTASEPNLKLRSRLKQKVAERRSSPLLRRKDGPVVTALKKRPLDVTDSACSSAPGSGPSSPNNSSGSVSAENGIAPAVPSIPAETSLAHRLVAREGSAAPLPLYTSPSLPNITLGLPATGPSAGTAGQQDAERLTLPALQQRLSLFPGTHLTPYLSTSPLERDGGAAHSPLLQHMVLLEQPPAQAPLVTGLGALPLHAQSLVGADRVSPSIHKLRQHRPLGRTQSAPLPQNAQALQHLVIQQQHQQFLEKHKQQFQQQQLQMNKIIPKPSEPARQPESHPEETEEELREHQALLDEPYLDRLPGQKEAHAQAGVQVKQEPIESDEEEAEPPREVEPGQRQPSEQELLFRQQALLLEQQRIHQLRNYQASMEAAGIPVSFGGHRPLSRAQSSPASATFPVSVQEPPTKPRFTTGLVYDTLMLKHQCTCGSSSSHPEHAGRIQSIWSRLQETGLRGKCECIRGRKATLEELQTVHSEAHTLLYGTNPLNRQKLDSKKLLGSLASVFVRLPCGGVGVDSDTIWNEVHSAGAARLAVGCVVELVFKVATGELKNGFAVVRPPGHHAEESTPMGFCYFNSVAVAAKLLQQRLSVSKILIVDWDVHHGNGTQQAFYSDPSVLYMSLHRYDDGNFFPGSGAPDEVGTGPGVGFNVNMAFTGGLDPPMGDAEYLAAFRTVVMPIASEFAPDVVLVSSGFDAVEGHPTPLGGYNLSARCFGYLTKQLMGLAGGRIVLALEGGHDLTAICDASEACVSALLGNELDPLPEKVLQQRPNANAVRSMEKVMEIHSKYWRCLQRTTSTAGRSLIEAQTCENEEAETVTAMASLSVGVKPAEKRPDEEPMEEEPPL
# Sequence of Histone deacetylase 2 (Homo sapiens) (Q92769 whole entry): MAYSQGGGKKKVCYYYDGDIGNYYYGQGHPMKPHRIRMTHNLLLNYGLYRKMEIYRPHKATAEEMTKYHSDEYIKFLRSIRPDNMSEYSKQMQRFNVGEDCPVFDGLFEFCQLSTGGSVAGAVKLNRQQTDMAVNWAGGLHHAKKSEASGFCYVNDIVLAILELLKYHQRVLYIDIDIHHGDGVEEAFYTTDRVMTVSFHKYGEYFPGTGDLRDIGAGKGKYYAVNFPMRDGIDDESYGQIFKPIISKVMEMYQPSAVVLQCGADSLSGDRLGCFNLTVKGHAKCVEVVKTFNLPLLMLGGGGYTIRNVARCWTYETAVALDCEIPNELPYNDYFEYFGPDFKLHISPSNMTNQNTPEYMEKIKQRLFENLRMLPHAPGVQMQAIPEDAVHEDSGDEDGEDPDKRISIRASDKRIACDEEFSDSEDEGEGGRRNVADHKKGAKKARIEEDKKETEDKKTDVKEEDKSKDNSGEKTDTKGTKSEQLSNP
# Sequence of Histone deacetylase 3 (Homo sapiens) (O15379 whole entry): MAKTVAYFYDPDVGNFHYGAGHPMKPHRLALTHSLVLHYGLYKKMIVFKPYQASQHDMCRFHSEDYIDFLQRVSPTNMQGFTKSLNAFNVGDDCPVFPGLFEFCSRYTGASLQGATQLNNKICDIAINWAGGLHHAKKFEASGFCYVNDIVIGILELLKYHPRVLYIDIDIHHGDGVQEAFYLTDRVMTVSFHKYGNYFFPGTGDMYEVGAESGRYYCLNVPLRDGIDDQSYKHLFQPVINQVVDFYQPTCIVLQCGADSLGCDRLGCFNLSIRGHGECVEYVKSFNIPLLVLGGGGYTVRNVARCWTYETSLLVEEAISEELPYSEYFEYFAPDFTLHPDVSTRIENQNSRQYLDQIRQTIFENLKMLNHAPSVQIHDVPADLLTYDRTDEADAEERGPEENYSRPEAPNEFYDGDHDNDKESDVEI
# Sequence of Histone deacetylase 1 (Homo sapiens) (Q13547 whole entry): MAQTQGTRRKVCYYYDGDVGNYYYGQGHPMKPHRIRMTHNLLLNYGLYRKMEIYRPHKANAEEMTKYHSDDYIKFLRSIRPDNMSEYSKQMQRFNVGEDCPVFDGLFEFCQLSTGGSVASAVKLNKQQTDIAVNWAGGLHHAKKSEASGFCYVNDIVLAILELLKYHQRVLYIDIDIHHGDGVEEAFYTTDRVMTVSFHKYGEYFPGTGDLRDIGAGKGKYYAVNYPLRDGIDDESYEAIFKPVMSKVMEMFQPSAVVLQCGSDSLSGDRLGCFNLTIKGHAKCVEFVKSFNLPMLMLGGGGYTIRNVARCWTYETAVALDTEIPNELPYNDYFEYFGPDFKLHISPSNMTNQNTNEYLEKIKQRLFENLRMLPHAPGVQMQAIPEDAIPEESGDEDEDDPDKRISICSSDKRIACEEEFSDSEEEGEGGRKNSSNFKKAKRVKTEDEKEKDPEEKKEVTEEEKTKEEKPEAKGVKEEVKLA
Compound,Activity (Homo sapiens),inhibition [1] [%],inhibition [2],inhibition [3],inhibition [4],inhibition [5],inhibition [6],inhibition [7],inhibition [8] [%]
O=C(O)CCCN1C=C(C(=O)O)C(c2ccc(Cl)cc2Cl)NS1(=O)=O (stereo not given),Active,,,,,,,,
CCOC(=O)C1=CN(CCCC(=O)OC)S(=O)(=O)NC1c1ccc(Cl)cc1Cl (stereo not given),Active,,,,,,,,
CCOC(=O)C1=CN(Cc2ccc(C(=O)O)cc2)S(=O)(=O)NC1c1ccc(Cl)cc1Cl (stereo not given),Active,,,,,,,,
COC(=O)CCCN1C=C(C(=O)OCc2ccccc2)C(c2ccc(Cl)cc2Cl)NS1(=O)=O (stereo not given),Active,,,,,,,,
CC1=C(C(=O)OCc2ccccc2)C(c2ccc(Cl)cc2Cl)NC(=O)N1CCCC(=O)O (stereo not given),Active,,,,,,,,
CCOC(=O)C1=CN(CCCC(=O)NO)S(=O)(=O)NC1c1ccc(Cl)cc1Cl (stereo not given),Active,35 to 60,inactive,inactive,inactive,inactive,inactive,inactive,
COC(=O)CCCN1C=C(C(=O)O)C(c2ccc(Cl)cc2Cl)NS1(=O)=O (stereo not given),Active,35 to 60,inactive,inactive,inactive,inactive,inactive,inactive,
CCOC(=O)C1=CN(Cc2ccc(CO)cc2)S(=O)(=O)NC1c1ccc(Cl)cc1Cl (stereo not given),Active,,,,,,,,
CCOC(=O)C1=CNS(=O)(=O)N(Cc2ccc(C(=O)O)cc2)C1c1ccc(Cl)cc1Cl (stereo not given),Active,35 to 60,inactive,inactive,inactive,inactive,inactive,inactive,
CCOC(=O)C1=CN(C(=O)OC(C)(C)C)S(=O)(=O)N(Cc2ccc(C(=O)OC(C)(C)C)cc2)C1c1ccc(Cl)cc1Cl (stereo not given),Active,,,,,,,,
CCOC(=O)C1=CN(Cc2ccc(C(=O)NO)cc2)S(=O)(=O)NC1c1ccc(Cl)cc1Cl (stereo not given),Active,35 to 60,inactive,inactive,inactive,inactive,inactive,inactive,40
